Measurements: ChEMBL document CHEMBL1148429, “Penicillin-derived inhibitors that simultaneously target both metallo- and serine-beta-lactamases” (Bioorg Med Chem Lett, 2004)
≈ marks a conversion by molar mass, not a printed value.

What was measured:
Escherichia coli = assay: Synergic activity against IMP-1 beta lactamase produced by Escherichia coli in presence of Piperacillin and Tazobactam; S = susceptible; format: functional
Method in brief: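 Synergy with piperacillin against metallo-β-lactamase-producing strains (IMP-1; SPM-1, VIM-1 or VIM-7 carriers). The initial screen used […] at a 1:1 antibiotic:inhibitor ratio. Inhibitor was tested with tazobactam or DVR-II-183 added as a serine β-lactamase inhibitor, or without one.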

[1] = target: Beta-lactamase TEM (Escherichia coli) (UniProt P62593); assay: Beta-Lactamase inhibitory activity against representative class A (TEM-1) serine enzyme from Escherichia coli ATCC 35218 in presence of Piperacillin
Method in brief: (§1)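 MIC of piperacillin against β-lactamase-producing strains, with the piperacillin concentration varied and the inhibitor held constant at […].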

Pseudomonas aeruginosa [2] = assay: Synergistic activity against VIM-7 beta lactamase produced by Pseudomonas aeruginosa in presence of Piperacillin and Tazobactam; R = Resistant
Staphylococcus aureus = assay: Antibacterial activity was determined against the Staphylococcus aureus ATCC 29213 in presence of Piperacillin; format: functional; method in brief: as §1
Pseudomonas aeruginosa [3] = assay: Synergistic activity against SPM-1 beta lactamase produced by Pseudomonas aeruginosa in presence of Piperacillin and Tazobactam; R = Resistant
[4] = target: T1, Metallo-beta-lactamase type 2 (Bacillus cereus, UniProt P14488); assay: Inhibition of class B (BCII) metallo-beta-lactamase representative enzyme
T1 sequence (P14488 whole entry): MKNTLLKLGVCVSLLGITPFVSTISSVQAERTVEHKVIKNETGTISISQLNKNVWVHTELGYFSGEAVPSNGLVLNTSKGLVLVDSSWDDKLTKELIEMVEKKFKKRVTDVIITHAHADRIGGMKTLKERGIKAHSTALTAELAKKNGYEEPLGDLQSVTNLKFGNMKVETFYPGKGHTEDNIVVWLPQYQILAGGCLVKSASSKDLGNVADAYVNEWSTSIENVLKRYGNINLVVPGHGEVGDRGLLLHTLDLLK
Method in brief: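 BCII metallo-β-lactamase assay: inhibitor and enzyme incubated together for 4 min in 970 µL, then concentrated nitrocefin added to 1 mL final volume. IC50 determined from nitrocefin hydrolysis.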

[5] = target: Beta-lactamase (Escherichia coli K-12) (UniProt P00811)
Pseudomonas aeruginosa [6] = assay: Synergistic activity against VIM-1 beta lactamase produced by Pseudomonas aeruginosa in presence of Piperacillin and Tazobactam; R = Resistant
Beta-lactamase L1 = Beta-lactamase L1 (Stenotrophomonas maltophilia, UniProt P52700); assay: Beta-Lactamase Inhibition of metallo-beta-lactamase representative class B (L1) enzyme
Method in brief: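 For the metallo enzyme, inhibitor and enzyme were preincubated for 4 min. Concentrated nitrocefin was then added to give the final assay volume, and IC50 was determined.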

Beta-lactamase TEM = Beta-lactamase TEM (Escherichia coli, UniProt P62593); assay: Beta-Lactamase inhibitory activity against representative class A (TEM-1) serine enzyme
Method in brief: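 Serine β-lactamase assay: inhibitor preincubated with enzyme for 4 min in 100 µL, then an aliquot transferred into dilute nitrocefin substrate (1 mL final). IC50 is expressed as the inhibitor concentration in the 100 µL incubation, from multiple experiments.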

Beta-lactamase L1, sequence (P52700 whole entry): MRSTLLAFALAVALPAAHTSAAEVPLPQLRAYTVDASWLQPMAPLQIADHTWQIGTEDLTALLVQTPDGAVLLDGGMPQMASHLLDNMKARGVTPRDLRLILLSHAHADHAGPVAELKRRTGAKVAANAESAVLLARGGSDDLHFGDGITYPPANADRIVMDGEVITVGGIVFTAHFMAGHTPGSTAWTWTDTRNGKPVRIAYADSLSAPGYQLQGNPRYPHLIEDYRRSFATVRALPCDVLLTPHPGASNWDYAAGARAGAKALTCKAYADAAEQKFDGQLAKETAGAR
Beta-lactamase TEM, sequence (P62593 whole entry): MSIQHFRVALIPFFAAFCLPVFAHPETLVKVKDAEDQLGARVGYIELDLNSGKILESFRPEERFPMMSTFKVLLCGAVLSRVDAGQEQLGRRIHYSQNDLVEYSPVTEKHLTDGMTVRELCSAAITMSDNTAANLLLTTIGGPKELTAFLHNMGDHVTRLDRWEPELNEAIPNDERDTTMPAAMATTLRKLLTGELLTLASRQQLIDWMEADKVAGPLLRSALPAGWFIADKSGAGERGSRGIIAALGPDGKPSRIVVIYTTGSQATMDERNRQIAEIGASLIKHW
Beta-lactamase TEM (Escherichia coli), sequence (P62593 whole entry): as above
Beta-lactamase (Escherichia coli K-12), sequence (P00811 whole entry): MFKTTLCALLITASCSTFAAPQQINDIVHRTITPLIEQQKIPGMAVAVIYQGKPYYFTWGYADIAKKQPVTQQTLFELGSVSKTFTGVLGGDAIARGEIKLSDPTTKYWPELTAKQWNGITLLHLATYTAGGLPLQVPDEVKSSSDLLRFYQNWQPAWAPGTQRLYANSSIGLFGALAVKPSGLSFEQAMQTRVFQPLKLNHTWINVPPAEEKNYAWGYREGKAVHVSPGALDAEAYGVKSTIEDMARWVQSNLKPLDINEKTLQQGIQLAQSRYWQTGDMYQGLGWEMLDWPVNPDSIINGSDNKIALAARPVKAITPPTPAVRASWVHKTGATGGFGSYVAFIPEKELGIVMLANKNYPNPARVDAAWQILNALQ

Q: With `CC1(C)S[C@@H]2[C@@H](CS)C(=O)N2[C@H]1C(=O)O` as the compound, how does the Activity (Escherichia coli) read?
A: Susceptible

Q: What about the MIC [1] of the same compound?
A: > 128 µg/mL

Q: What about the Activity (Pseudomonas aeruginosa [2]) of the same compound?
A: Resistant

Q: And the MIC (Staphylococcus aureus)?
A: 4 µg/mL

Q: What about the Activity (Pseudomonas aeruginosa [3]) of the same compound?
A: Resistant

Q: And the IC50 [4]?
A: 1.7 µM

Q: And the MIC [5]?
A: 2 µg/mL (≈ 8.09 µM)

Q: And the Activity (Pseudomonas aeruginosa [6])?
A: Resistant

Q: And the IC50 (Beta-lactamase L1)?
A: 10.9 µM

Q: How did the IC50 (Beta-lactamase TEM) turn out when `CC1(C)S[C@@H]2[C@@H](CO)C(=O)N2[C@H]1C(=O)O` was run?
A: 275 µM

Q: And the MIC [1]?
A: > 128 µg/mL

Q: What about the MIC (Staphylococcus aureus) of the same compound?
A: 8 µg/mL

Q: What about the IC50 [4] of the same compound?
A: > 200 µM

Q: What about the MIC [5] of the same compound?
A: 4 µg/mL (≈ 17.3 µM)

Q: And the IC50 (Beta-lactamase L1)?
A: > 200 µM

Q: Which IC50 (Beta-lactamase TEM) does the source give for `CC1(C)S[C@@H]2[C@@H](S)C(=O)N2[C@H]1C(=O)O` here?
A: 988 µM

Q: And the MIC [1]?
A: > 128 µg/mL

Q: What about the MIC (Staphylococcus aureus) of the same compound?
A: 8 µg/mL

Q: What about the IC50 [4] of the same compound?
A: 17.2 µM

Q: What about the MIC [5] of the same compound?
A: 2 µg/mL (≈ 8.57 µM)

Q: What about the IC50 (Beta-lactamase L1) of the same compound?
A: 36.9 µM

Q: Which results are given for `CC1(C)S[C@@H]2[C@H](CO)C(=O)N2[C@H]1C(=O)O`?
A: IC50 (Beta-lactamase TEM): 752 µM; MIC [1]: > 128 µg/mL; MIC (Staphylococcus aureus): 4 µg/mL; IC50 [4]: > 200 µM; MIC [5]: 4 µg/mL (≈ 17.3 µM); IC50 (Beta-lactamase L1): > 200 µM

Q: How did the MIC [1] turn out when `CC1(C)[C@H](C(=O)O)N2C(=O)[C@H](CO)[C@H]2S1(=O)=O` was run?
A: 8 µg/mL

Q: What about the MIC (Staphylococcus aureus) of the same compound?
A: 2 µg/mL

Q: What about the IC50 [4] of the same compound?
A: > 200 µM

Q: And the MIC [5]?
A: 0.25 µg/mL (≈ 0.95 µM)

Q: What about the IC50 (Beta-lactamase L1) of the same compound?
A: > 200 µM

Q: Which results are given for `CC1(C)S[C@@H]2[C@H](CS)C(=O)N2[C@H]1C(=O)O`?
A: Activity (Escherichia coli): Susceptible; IC50 (Beta-lactamase TEM): 601 µM; MIC [1]: > 128 µg/mL; Activity (Pseudomonas aeruginosa [2]): Resistant; MIC (Staphylococcus aureus): 2 µg/mL; Activity (Pseudomonas aeruginosa [3]): Resistant; IC50 [4]: 2.9 µM; MIC [5]: 2 µg/mL (≈ 8.09 µM); Activity (Pseudomonas aeruginosa [6]): Resistant; IC50 (Beta-lactamase L1): 32.1 µM

Q: How did the MIC [1] turn out when `CC1(C)[C@H](C(=O)O)N2C(=O)[C@@H](CO)[C@H]2S1(=O)=O` was run?
A: 1 µg/mL

Q: What about the MIC (Staphylococcus aureus) of the same compound?
A: 1 µg/mL

Q: And the IC50 [4]?
A: > 200 µM

Q: What about the MIC [5] of the same compound?
A: 0.125 µg/mL (≈ 0.475 µM)

Q: What about the IC50 (Beta-lactamase L1) of the same compound?
A: 72.3 µM
